Reference: ChEMBL document CHEMBL2203199, “Heterocycle-functional gramine analogues: solvent- and catalyst-free synthesis and their inhibition activities against cell proliferation” (Eur J Med Chem, 2012)
Converted amounts (≈) assume the structure as drawn. The source made the active and inactive calls. No cut-off for these calls is given here.

Key:
HepG2 [1] = test: Cytotoxicity against human HepG2 cells assessed as growth inhibition at 40 ug/mL after 72 hrs by MTT assay; assay type: functional; details: HepG2, 72 h, read-out: GI
Outline: (§1)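 Growth inhibition by MTT after seeding at 2 × 10⁴ cells per well and growth to subconfluence, with 5-FU as positive control. MTT stock 5 mg/mL in PBS, 4 h formazan formation, then DMSO solubilisation and A570 read. Triplicate wells, three independent experiments, mean ± S.D.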

BGC-823 [2] = test: Cytotoxicity against human BGC823 cells assessed as growth inhibition at 40 ug/mL after 72 hrs by MTT assay; assay type: functional; details: BGC-823, 72 h, read-out: GI; outline: as §1
SGC-7901 [3] = test: Cytotoxicity against human SGC7901 cells assessed as growth inhibition at 40 ug/mL after 72 hrs by MTT assay; assay type: functional; details: SGC-7901, 72 h, read-out: GI; outline: as §1
NCI-H460 [4] = test: Cytotoxicity against human NCI-H460 cells assessed as growth inhibition at 40 ug/mL after 72 hrs by MTT assay; assay type: functional; details: NCI-H460, 72 h, read-out: GI; outline: as §1
BGC-823 [5] = test: Cytotoxicity against human BGC823 cells after 72 hrs by MTT assay; assay type: functional, cell-based; details: for IC50: Homo sapiens, BGC-823, 72 h
Outline: (§2)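 Cells seeded at 2 × 10⁴ per well and grown to subconfluence before treatment. MTT (5 mg/mL stock in PBS) added, then 4 h incubation for formazan formation. Formazan dissolved in DMSO and absorbance read at 570 nm. IC50 determined from concentration-dependent inhibition. Assays run in triplicate across three independent experiments, reported as mean ± S.D.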

SGC-7901 [6] = test: Cytotoxicity against human SGC7901 cells after 72 hrs by MTT assay; assay type: functional, cell-based; details: for IC50: Homo sapiens, SGC-7901, 72 h; outline: as §2
NCI-H460 [7] = test: Cytotoxicity against human NCI-H460 cells after 72 hrs by MTT assay; assay type: functional, cell-based; details: for IC50: Homo sapiens, NCI-H460, 72 h; outline: as §2
HepG2 [8] = test: Cytotoxicity against human HepG2 cells after 72 hrs by MTT assay; assay type: functional, cell-based; details: for IC50: Homo sapiens, HepG2, 72 h; outline: as §2
SGC-7901 [9] = test: Cytotoxicity against human SGC7901 cells assessed as change in cell morphology at 20 ug/mL after 48 hrs by inverted microscopy; assay type: functional, cell-based
NCI-H460 [10] = test: Cytotoxicity against human NCI-H460 cells assessed as change in cell morphology at 20 ug/mL after 48 hrs by inverted microscopy; assay type: functional, cell-based

| Structure (SMILES) | inhibition of growth at 40 µg/mL (HepG2 [1]) [%] | inhibition of growth at 40 µg/mL (BGC-823 [2]) [%] | inhibition of growth at 40 µg/mL (SGC-7901 [3]) [%] | inhibition of growth at 40 µg/mL (NCI-H460 [4]) [%] | IC50 (BGC-823 [5]) [µg/mL] | IC50 (SGC-7901 [6]) [µg/mL] | IC50 (NCI-H460 [7]) [µg/mL] | IC50 (HepG2 [8]) [µg/mL] | Activity (BGC-823 [5]) | Activity (HepG2 [8]) | Activity (SGC-7901 [9]) | Activity (NCI-H460 [10]) | growth inhibition (GI) (BGC-823 [5]) [%] | growth inhibition (GI) (SGC-7901 [6]) [%] | growth inhibition (GI) (NCI-H460 [7]) [%] | growth inhibition (GI) (HepG2 [8]) [%] |
| --- | --- | --- | --- | --- | --- | --- | --- | --- | --- | --- | --- | --- | --- | --- | --- | --- |
| Fc1ccccc1C(Nc1ccccn1)c1c[nH]c2ccccc12 (centres undefined) | 71.4 | 71.4 | 71.4 | 71.4 | 37.6 (≈ 118 µM) | 24.5 (≈ 77.2 µM) | 24.9 (≈ 78.5 µM) | 28.7 (≈ 90.4 µM) | – | – | – | – | – | – | – | – |
| Cn1cc(C(Nc2ccccn2)c2ccccn2)c2ccccc21 (centres undefined) | – | – | – | – | > 100 | > 100 | > 100 | > 100 | – | – | – | – | – | – | – | – |
| Fc1ccc(C(c2c[nH]c3ccccc23)n2cncn2)cc1 (centres undefined) | – | – | – | – | 10.3 (≈ 35.2 µM) | 8.2 (≈ 28.1 µM) | 10.7 (≈ 36.6 µM) | 8.4 (≈ 28.7 µM) | Dose-dependent effect | Dose-dependent effect | – | – | – | – | – | – |
| Clc1ccc(C(Nc2ccccn2)c2c[nH]c3ccccc23)cc1 (centres undefined) | 71.4 | 71.4 | 71.4 | 71.4 | 22.8 (≈ 68.3 µM) | 19.2 (≈ 57.5 µM) | 17.4 (≈ 52.1 µM) | 18.6 (≈ 55.7 µM) | – | – | – | – | – | – | – | – |
| Cn1cc(C(Nc2ccccn2)c2ccc(Cl)cc2)c2ccccc21 (centres undefined) | 73.6 | – | 70.8 | – | 30.8 (≈ 88.5 µM) | 25 (≈ 71.9 µM) | 32.1 (≈ 92.3 µM) | 25.5 (≈ 73.3 µM) | – | – | – | – | – | – | – | – |
| CN(C)Cc1c[nH]c2ccccc12 [GRAMINE] | – | – | – | – | 62.8 (≈ 360 µM) | 77.3 (≈ 444 µM) | 74.5 (≈ 428 µM) | > 100 | – | – | – | – | – | – | – | – |
| Clc1ccccc1C(Nc1ccccn1)c1c[nH]c2ccccc12 (centres undefined) | 71.4 | 71.4 | 71.4 | 71.4 | 22.7 (≈ 68 µM) | 14.9 (≈ 44.6 µM) | 12.2 (≈ 36.5 µM) | 13.1 (≈ 39.2 µM) | – | – | Active | Active | – | – | – | – |
| Fc1ccccc1C(Nc1nc2ccccc2s1)c1c[nH]c2ccccc12 (centres undefined) | – | – | – | – | 8.1 (≈ 21.7 µM) | 9.4 (≈ 25.2 µM) | 12.1 (≈ 32.4 µM) | 7 (≈ 18.7 µM) | Dose-dependent effect | Dose-dependent effect | – | – | – | – | – | – |
| c1ccc(C(Nc2ccccn2)c2c[nH]c3ccccc23)cc1 (centres undefined) | – | – | – | – | 29.4 (≈ 98.2 µM) | 24.9 (≈ 83.2 µM) | 35.3 (≈ 118 µM) | 27.6 (≈ 92.2 µM) | – | – | – | – | – | – | – | – |
| c1ccc(NC(c2ccccn2)c2c[nH]c3ccccc23)nc1 (centres undefined) | – | – | – | – | 46.9 (≈ 156 µM) | 51.4 (≈ 171 µM) | > 100 | > 100 | – | – | – | – | – | – | – | – |
| Cn1cc(C(Nc2nc3ccccc3s2)c2ccccc2F)c2ccccc21 (centres undefined) | – | – | – | – | > 100 | > 100 | > 100 | > 100 | – | – | – | – | – | – | – | – |
| Fc1ccc(C(Nc2ccccn2)c2c[nH]c3ccccc23)cc1 (centres undefined) | 71.4 | 71.4 | 71.4 | 71.4 | 21.8 (≈ 68.7 µM) | 21.5 (≈ 67.7 µM) | 24 (≈ 75.6 µM) | 23 (≈ 72.5 µM) | – | – | – | – | – | – | – | – |
| Clc1ccccc1C(Nc1nc2ccccc2s1)c1c[nH]c2ccccc12 (centres undefined) | – | – | – | – | 8.1 (≈ 20.8 µM) | 10.5 (≈ 26.9 µM) | 13.2 (≈ 33.9 µM) | 9 (≈ 23.1 µM) | – | – | Active | Active | – | – | – | – |
| FC(F)(F)c1ccc(C(Nc2ccccn2)c2c[nH]c3ccccc23)cc1 (centres undefined) | 71.4 | 71.4 | 71.4 | 71.4 | 10.1 (≈ 27.5 µM) | 13.5 (≈ 36.7 µM) | 8.6 (≈ 23.4 µM) | 12.1 (≈ 32.9 µM) | – | – | Active | Active | – | – | – | – |
| Fc1ccc(C(c2c[nH]c3ccccc23)n2cccn2)cc1 (centres undefined) | – | – | – | – | 5.7 (≈ 19.6 µM) | 8.5 (≈ 29.2 µM) | 8.5 (≈ 29.2 µM) | 8 (≈ 27.5 µM) | Dose-dependent effect | Dose-dependent effect | Active | Active | – | – | – | – |
| Cn1cc(C(Nc2ccccn2)c2ccc(C(F)(F)F)cc2)c2ccccc21 (centres undefined) | 71.4 | 71.4 | 71.4 | 71.4 | 16.8 (≈ 44 µM) | 13.8 (≈ 36.2 µM) | 16 (≈ 42 µM) | 12.9 (≈ 33.8 µM) | – | – | – | – | – | – | – | – |
| Cn1cc(C(Nc2ccccn2)c2ccncc2)c2ccccc21 (centres undefined) | – | – | – | – | 47.1 (≈ 150 µM) | 37.9 (≈ 121 µM) | 56 (≈ 178 µM) | 42.5 (≈ 135 µM) | – | – | – | – | – | – | – | – |
| O=c1[nH]cc(F)c(=O)[nH]1 [FLUOROURACIL] | – | – | – | – | 8.2 (≈ 63 µM) | 8.7 (≈ 66.9 µM) | 7.2 (≈ 55.4 µM) | 9.3 (≈ 71.5 µM) | Dose-dependent effect | Dose-dependent effect | – | – | 66.8 | 66.8 | 66.8 | 66.8 |
| Cn1cc(C(Nc2ccccn2)c2ccccc2Cl)c2ccccc21 (centres undefined) | – | – | – | – | 39.2 (≈ 113 µM) | 27.1 (≈ 77.9 µM) | 66.7 (≈ 192 µM) | 26.5 (≈ 76.2 µM) | – | – | – | – | – | – | – | – |
| c1ccc(NC(c2ccncc2)c2c[nH]c3ccccc23)nc1 (centres undefined) | – | – | – | – | > 100 | > 100 | > 100 | > 100 | – | – | – | – | – | – | – | – |
| Cn1cc(C(Nc2ccccn2)c2ccccc2F)c2ccccc21 (centres undefined) | – | – | – | – | 64.2 (≈ 194 µM) | 86.2 (≈ 260 µM) | 92.6 (≈ 279 µM) | 43.2 (≈ 130 µM) | – | – | – | – | – | – | – | – |
| Cn1cc(C(Nc2ccccn2)c2ccc(F)cc2)c2ccccc21 (centres undefined) | – | – | – | – | 51.6 (≈ 156 µM) | 51.9 (≈ 157 µM) | 49.1 (≈ 148 µM) | 38.6 (≈ 116 µM) | – | – | – | – | – | – | – | – |
